Rows were chosen to be rich in hits. Some 1.3% of all compounds tested hit in one or more screens of this group.
procasp7 counter – activates human procaspase-7, counter-screen for procaspase-3 activators; recombinant procaspase-7, Ac-DEVD-pNA absorbance 405 nm; D23A/D198A/D206A triple mutant, cannot self-cleave; scale: DMSO 0, 5 µM enzyme 100; activation, % at 8.5 µM; 330,000 compounds, 0.093% hits;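 active means percent activation above the screen-wide mean plus 3 SD, cut at about 25% in these data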
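Assay system – Uncleavable procaspase-7 mutant enzyme · Quantity – 2 µM procaspase-7 mutant as dispensed · Times – 1 h preincubation, 2 h reaction · Dosing – single nominal 8.5 µM compound dose, 0.8% DMSO final · Buffer or medium – Zinc-free 50 mM HEPES buffer, pH 7.4, with NaCl and Triton X-100 · Detection – Epi-absorbance of released pNA at 405 nm, two timepoints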
CHT allo act – allosterically activates the human high affinity choline transporter. Q9GZV3. CHT-expressing cells, membrane potential dye, choline EC20; stronger effect = higher value; LV-AA mutant CHT in HEK293 cells. B-score at 10 µM. 310,000 compounds, 0.49% hits. AID 488977;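 active means initial fluorescence not abnormally high and integrated response B-score, plate-corrected, over 3 SD above library mean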
Target sequence (Q9GZV3 whole entry, looked up): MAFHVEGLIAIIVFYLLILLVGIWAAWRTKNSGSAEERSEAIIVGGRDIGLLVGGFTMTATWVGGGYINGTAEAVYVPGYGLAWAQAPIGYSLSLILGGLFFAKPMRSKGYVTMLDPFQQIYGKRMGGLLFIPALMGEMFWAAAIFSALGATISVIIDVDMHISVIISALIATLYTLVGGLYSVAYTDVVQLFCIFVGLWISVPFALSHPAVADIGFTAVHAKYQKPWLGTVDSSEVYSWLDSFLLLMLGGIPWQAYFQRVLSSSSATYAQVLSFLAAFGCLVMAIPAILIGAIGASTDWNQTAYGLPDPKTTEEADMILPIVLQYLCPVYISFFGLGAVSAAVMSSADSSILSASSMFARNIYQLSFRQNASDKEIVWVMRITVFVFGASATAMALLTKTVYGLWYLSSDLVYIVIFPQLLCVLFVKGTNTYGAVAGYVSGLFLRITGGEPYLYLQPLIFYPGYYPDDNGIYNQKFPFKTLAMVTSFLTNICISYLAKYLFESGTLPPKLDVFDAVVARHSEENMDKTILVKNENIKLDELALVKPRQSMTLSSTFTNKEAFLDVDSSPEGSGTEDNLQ
procasp3 activ – activates human procaspase-3; AID 463141; activation, % at 8.5 µM; P42574; 330,000 compounds, 0.11% hits; recombinant procaspase-3 D3A, Ac-DEVD-pNA absorbance 405 nm;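 active means activation above the mean of all tested compounds plus 3 SD, cut at about 21% in these data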
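Assay system: Autoprocessing-dead procaspase-3 D3A mutant enzyme; also added: Ac-DEVD-pNA; doses: one concentration, 8.5 µM nominal, 0.8% DMSO; times: 1 h compound preincubation, 2 h substrate hydrolysis at 25 °C; technique: 405 nm absorbance of p-nitroaniline, reads at 0 and 120 min; measure: % activation between DMSO and enzyme-spiked controls; repeats: single replicate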
CHT block – human CHT choline transport inhibition; B-score at 10 µM; AID 488975; 310,000 compounds, 0.86% hits; CHT-expressing cells, membrane potential dye, choline response; stronger effect = lower value;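 active means B-score over 3 SD under the library average, and starting fluorescence ratio not unusually high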;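 further: choline stimulus applied at its EC90 after an EC20 pre-addition; B-score computed on integrated fluorescence ratio after choline addition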
CHT act confirm – human CHT activation, confirmatory screen; shares compounds with CHT allo act; CHT-expressing cells, membrane potential dye fluorescence (FDSS); % of choline EC20–EC90 response window; HEK293 expressing CHT LV-AA mutant; choline added at its EC20; activation, % at 10 µM; 2,500 compounds, 91% hits; AID 504833;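 active means primary screen active, with duplicate mean activation above negative control mean plus 3 SD, cut at about 11% in these data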
HEK293 MP dye – counter-screen for CHT activators: effect in parental HEK293 cells | membrane potential dye fluorescence (FDSS); measured after EC20 choline addition | 2,500 compounds, 62% hits | ratio readout change at 10 µM, hits read low | shares compounds with CHT allo act;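 active means duplicate-averaged ratio beyond 3 SD from buffer wells, up or down, though filed actives are nearly all decreases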
A number is an active result.

Screening Cc1cc(C)c(NC(=O)CN2CCN(C)CC2)c(C)c1 returned procasp7 counter inactive, CHT allo act inactive, procasp3 activ inactive and CHT block inactive.
For Cc1ccc(S(=O)(=O)N2CCCC2=O)c(C)c1N(C)S(C)(=O)=O the results were procasp7 counter inactive, CHT allo act inactive, procasp3 activ inactive and CHT block inactive.
For Cc1cc(-n2c(C)c3c(C)nnc(C)c3c2C)ccc1N the results were procasp7 counter inactive, CHT allo act 6.7, procasp3 activ inactive, CHT block inactive, CHT act confirm 38 and HEK293 MP dye -22.
CCc1cc2c(N3CCN(c4ccccc4)CC3)ncnc2s1 was read as procasp7 counter inactive, CHT allo act inactive, procasp3 activ inactive, CHT block inactive, CHT act confirm 16 and HEK293 MP dye inactive.
Screening N=C(N)SCc1ncccc1O returned procasp7 counter inactive, CHT allo act inactive, procasp3 activ inactive and CHT block inactive.
For O=C(COC(=O)c1ccc2c(=O)n3c(nc2c1)CCC3)NC1CCS(=O)(=O)C1 (stereo not given) the results were procasp7 counter inactive, CHT allo act inactive, procasp3 activ inactive, CHT block inactive, CHT act confirm 39.5 and HEK293 MP dye -48.2.
Screening COc1ccc2c(c1)c(C(=O)CN1CCOCC1)c(C)n2C returned procasp7 counter inactive, CHT allo act inactive, procasp3 activ inactive, CHT block inactive, CHT act confirm 38.2 and HEK293 MP dye -37.3.
Screening O=C(C1CC1)N1CCN(c2ccnc3cc(Cl)ccc23)CC1 returned procasp7 counter inactive, CHT allo act 7.3, procasp3 activ inactive, CHT block inactive, CHT act confirm 65 and HEK293 MP dye -67.
Screening COCCN1CCN(C(=O)C2CCC(=O)N(CCc3ccccc3)C2)CC1 (stereo not given) returned procasp7 counter inactive, CHT allo act inactive, procasp3 activ inactive and CHT block inactive.
For CCN(CC)CCCNc1ncnc2ccccc12 the results were procasp7 counter inactive, CHT allo act 7.8, procasp3 activ inactive, CHT block inactive, CHT act confirm 61 and HEK293 MP dye -66.
O=C(c1ccco1)N1CCN(c2ccnc3cc(Cl)ccc23)CC1 was read as procasp7 counter inactive, CHT allo act inactive, procasp3 activ inactive, CHT block inactive, CHT act confirm 20 and HEK293 MP dye -68.
`C/C(=N\NC(=O)c1c(C)nc2ccccn12)c1ccco1` gave procasp7 counter inactive, CHT allo act 10.2, procasp3 activ inactive, CHT block inactive, CHT act confirm 15.3 and HEK293 MP dye inactive.
Screening CCOc1ccc(-n2c(-c3ccccc3)c[n+]3c2CCC3)cc1 returned procasp7 counter inactive, CHT allo act inactive, procasp3 activ inactive, CHT block inactive, CHT act confirm 43 and HEK293 MP dye -30.
For COC(=O)c1ccc2nc(C)cc(Nc3ccccc3C)c2c1 the results were procasp7 counter inactive, CHT allo act 6.6, procasp3 activ inactive, CHT block inactive, CHT act confirm 44 and HEK293 MP dye -44.
For Cc1ccc(/C=N/NC(=O)c2cc(-c3ccc(C)o3)[nH]n2)cc1 the results were procasp7 counter inactive, CHT allo act inactive, procasp3 activ inactive and CHT block inactive.
For Cc1ccc(NC(=O)CCNC(=O)c2ccc(Br)cc2)cc1S(=O)(=O)N1CCCCCC1 the results were procasp7 counter inactive, CHT allo act inactive, procasp3 activ inactive and CHT block inactive.
Cc1cc(C)c(C)c(S(=O)(=O)N2CCC(C(=O)N3CC(C)CC(C)C3)CC2)c1C (stereo not given) was read as procasp7 counter inactive, CHT allo act inactive, procasp3 activ inactive and CHT block inactive.
For COc1ccc(N(C(=O)c2ccco2)C(C(=O)NC2CCCC2)c2cccs2)cc1OC (stereo not given) the results were procasp7 counter inactive, CHT allo act inactive, procasp3 activ inactive and CHT block inactive.
For O=C(NNC(=O)c1cccs1)Nc1cccc(Cl)c1 the results were procasp7 counter inactive, CHT allo act inactive, procasp3 activ inactive and CHT block inactive.
`CN(c1ccccc1C(=O)N1CCN(c2ccccc2F)CC1)S(=O)(=O)c1ccccc1` gave CHT allo act inactive and CHT block inactive.
`CCc1c(C)c(C#N)c2nc3ccccc3n2c1NCc1ccco1` gave procasp7 counter inactive, CHT allo act inactive, procasp3 activ inactive, CHT block inactive, CHT act confirm 11 and HEK293 MP dye inactive.
Screening CCOC(=O)C1(Cc2cccc(OC)c2)CCN(Cc2cccc3cnccc23)CC1 returned procasp7 counter inactive, CHT allo act inactive, procasp3 activ inactive, CHT block inactive, CHT act confirm 22 and HEK293 MP dye inactive.
For Cc1cc2c(cc1C)[n+](C)cn2CC(O)COCc1ccccc1 (stereo not given) the results were procasp7 counter inactive, CHT allo act inactive, procasp3 activ inactive, CHT block inactive, CHT act confirm 48 and HEK293 MP dye -35.
`CC(C)c1ccc(NS(=O)(=O)c2ccc(Cl)nc2)cc1` gave procasp7 counter inactive, CHT allo act inactive, procasp3 activ inactive and CHT block inactive.
For O=C(NCCC1CCCCN1S(=O)(=O)c1ccccc1)C(=O)NCc1ccccc1 (stereo not given) the results were procasp7 counter inactive, CHT allo act inactive, procasp3 activ inactive and CHT block inactive.
Screening O=C(CCl)NC(Cc1c[nH]c2ccc(OCc3ccccc3)cc12)C(=O)O (stereo not given) returned procasp7 counter inactive, CHT allo act inactive, procasp3 activ inactive and CHT block inactive.
Screening COc1ccccc1NS(=O)(=O)c1cccc(C(=O)NCC(c2ccco2)N2CCCC2)c1 (stereo not given) returned procasp7 counter inactive and procasp3 activ inactive.
For C[n+]1cn(CC(O)COCc2ccccc2)c2ccccc21 (stereo not given) the results were procasp7 counter inactive, CHT allo act inactive, procasp3 activ inactive and CHT block inactive.
